Experimental data as given in PMC5298935 (The FEBS journal, 2016).
Where two headings read alike, the source gives them in different places. Square brackets hold non-standard residues; d marks the D form. Peptide text beside a SMILES is read from it. pS = N[C@@H](COP(=O)(O)O)C(=O)O

Experiments:
[1] = target: Pin1-FL (with 6X-His tag) (Homo sapiens, UniProt Q13526); assay: Biolayer interferometry; assay type: binding
In short: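 Ni-NTA biosensors loaded with 10 μg/mL His-tagged full-length Pin1 for 600 s, quenched 300 s with buffer plus 10 mM imidazole and 25 μg/mL biotin. Association with singly or dually phosphorylated peptide at 80–1.25 μM for 600 s, then 600 s dissociation in buffer. Buffer: 10 mM HEPES, 20 mM NaCl, 0.1 mM TCEP, pH 7.4; 25°C. Pin1-free sensors served as nonspecific-binding reference.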

Pin1-FL [2] = target: T1, Pin1-FL (Homo sapiens, UniProt Q13526); assay type: binding; settings: B = C-terminal site
T1 sequence (Q13526 whole entry): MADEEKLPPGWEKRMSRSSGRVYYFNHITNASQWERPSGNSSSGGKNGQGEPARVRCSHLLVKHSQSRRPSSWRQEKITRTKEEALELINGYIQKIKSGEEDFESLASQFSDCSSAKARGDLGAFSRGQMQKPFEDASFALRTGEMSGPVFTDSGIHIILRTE
In short: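 Full-length Pin1 underwent reverse titration with dually phosphorylated peptides; HSQC perturbations in N and H dimensions were fit separately (fmincon). The multistate model added two bivalent states, each with its own Keq. Non-bivalent KD and bound shifts were fixed from single-site titrations. Residues needed distinct bound shifts per motif. Reduced chi-square used σH 0.00407 and σN 0.0205 ppm.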

Pin1-FL [3] = target: T1, Pin1-FL; assay: Simulation of Pin1-FL binding at low micromolar concentrations

Pin1-FL (with 6X-His tag), sequence (Q13526 whole entry): as above

Row | Pin1 binding detected by biolayer interferometry ([1]; peptide 1.25-80 μM, BLI buffer pH 7.4, 25°C) | Kd [1] [nM] | KeqB:WW (Fitted Keq^A:WW, Keq^B:WW and Δδbound for bivalent states) (Pin1-FL [2]; nitrogen dimension) | KeqB:WW (Fitted Keq^A:WW, Keq^B:WW and Δδbound for bivalent states) (Pin1-FL [2]; proton dimension) | ΔGequiv (change in Gibbs free energy) (Pin1-FL [3]; corresponds to the equivalent bimolecular KD at 20 μM peptide) [kcal/mol] | total fraction of bound Pin1 (Pin1-FL [3]; simulated, 20 μM peptide, total Pin1 ~0.5 μM, sum of all bound Pin1 species divided by total Pin1) | SMILES
1 | not measurable | – | – | – | – | – | CC(C)C[C@H](NC(=O)[C@H](Cc1ccccc1)NC(=O)[C@@H](NC(=O)[C@@H](N)CO)[C@@H](C)O)C(=O)N[C@@H](COP(=O)(O)O)C(=O)N1CCC[C@H]1C(=O)N[C@@H](C)C(=O)N[C@@H](Cc1ccccc1)C(=O)N1CCC[C@H]1C(=O)NCC(=O)O [p144] (H-STFL[pS]PAFPG-OH)
2 | – | 1000 | 0.02 | 0.43 | -7.49 | 0.85 | CC(=O)N[C@@H](CCC(=O)O)C(=O)N[C@@H](C)C(=O)N[C@@H](CCC(=O)O)C(=O)N[C@@H](C)C(=O)N[C@@H](Cc1c[nH]c2ccccc12)C(=O)N[C@@H](COP(=O)(O)O)C(=O)N1CCC[C@H]1C(=O)N[C@@H](CCCNC(=N)N)C(=O)N[C@@H](CCCCN)C(=O)N[C@@H](CC(C)C)C(=O)N1CCC[C@H]1C(=O)N[C@@H](CO)C(=O)N[C@@H](CO)C(=O)N[C@@H](C)C(=O)N[C@@H](CO)C(=O)N[C@H](C(=O)N[C@@H](Cc1ccccc1)C(=O)N[C@@H](CC(C)C)C(=O)N[C@@H](COP(=O)(O)O)C(=O)N1CCC[C@H]1C(=O)N[C@@H](C)C(=O)N[C@@H](Cc1ccccc1)C(=O)N1CCC[C@H]1C(=O)NCC(N)=O)[C@@H](C)O [p131/p144] (Ac-EAEAW[pS]PRKLPSSASTFL[pS]PAFPG-NH2)
